Consider nine compounds from ChEMBL document CHEMBL1126783, “Design of potent, cyclic peptide bradykinin receptor antagonists from conformationally constrained linear peptides” (J Med Chem, 1993).

Where a SMILES comes first, the peptide text is derived from it. Bridges are numbered along the chain shown (N, C = ends). [ ]: non-standard residue; d: D form. Oic = O=C(O)[C@@H]1C[C@@H]2CCCC[C@@H]2N1; Hyp = O=C(O)[C@@H]1C[C@@H](O)CN1; dTic = O=C(O)[C@H]1Cc2ccccc2CN1

In experiment [1] the target is T1, B2 bradykinin receptor (Cavia porcellus, UniProt O70526).
T1 sequence (O70526 whole entry): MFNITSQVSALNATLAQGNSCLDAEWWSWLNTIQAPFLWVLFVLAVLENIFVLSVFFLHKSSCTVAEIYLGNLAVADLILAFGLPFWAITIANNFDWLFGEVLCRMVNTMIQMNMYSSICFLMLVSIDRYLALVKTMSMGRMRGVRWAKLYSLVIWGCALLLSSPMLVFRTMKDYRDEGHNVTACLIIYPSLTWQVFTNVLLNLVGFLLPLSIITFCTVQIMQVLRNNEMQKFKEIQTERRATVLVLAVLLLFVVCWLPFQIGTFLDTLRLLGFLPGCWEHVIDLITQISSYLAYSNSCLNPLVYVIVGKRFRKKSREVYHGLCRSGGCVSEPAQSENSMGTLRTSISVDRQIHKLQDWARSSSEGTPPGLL
As to the kind of experiment: Binding affinity against [3H]bradykinin binding to bradykinin receptor B2 in guinea pig ileal membrane. The experiment is classed as cell membranes. Put shortly:
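Competition binding against [³H]bradykinin on guinea pig ileal membrane preparations, with affinity given as Ki following a previously described method. The ileum expresses only B2 receptors.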

Experiment [2] has as its target T1, B2 bradykinin receptor. Put plainly: Antagonism against bradykinin receptor B2 in guinea pig ileal tissue. The experiment is classed as functional. Conditions: read-out: pA2 (converted). Put shortly:
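Functional antagonism recorded as pA2 in isolated guinea pig ileal tissue, a preparation that expresses only B2 receptors. The procedure follows conventional, previously reported methods.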

Compound `CN(CC(=O)N[C@@H](Cc1ccccc1)C(=O)N[C@@H](CO)C(=O)N1Cc2ccccc2C[C@@H]1C(=O)N1C2CCCCC2C[C@H]1C(=O)N[C@@H](CCCN=C(N)N)C(=O)O)C(=O)[C@@H]1C[C@H](O)CN1C(=O)[C@@H]1CCCN1C(=O)[C@H](CCCN=C(N)N)NC(=O)[C@H](N)CCCN=C(N)N` (some centres not stated) returned a Ki in experiment [1] of 30.8 nM.

`CC(NC(=O)[C@@H]1C[C@H](O)CN1C(=O)[C@@H]1CCCN1C(=O)[C@H](CCCN=C(N)N)NC(=O)[C@H](N)CCCN=C(N)N)C(=O)N[C@@](C)(Cc1ccccc1)C(=O)N[C@@H](CO)C(=O)N1Cc2ccccc2C[C@@H]1C(=O)N1C2CCCCC2C[C@H]1C(=O)N[C@@H](CCCN=C(N)N)C(=O)O` (some centres not stated) displayed an inhibition constant (Ki) in experiment [1] of 3030 nM.

In the case of `CN(CC(=O)N(C)[C@@H](Cc1ccccc1)C(=O)N[C@@H](CO)C(=O)N1Cc2ccccc2C[C@@H]1C(=O)N1C2CCCCC2C[C@H]1C(=O)N[C@@H](CCCN=C(N)N)C(=O)O)C(=O)[C@@H]1C[C@H](O)CN1C(=O)[C@@H]1CCCN1C(=O)[C@H](CCCN=C(N)N)NC(=O)[C@H](N)CCCN=C(N)N` (some centres not stated), the inhibitory constant (Ki) in experiment [1] was found to be 1690 nM.

As to `C[C@@](Cc1ccccc1)(NC(=O)CNC(=O)[C@@H]1C[C@H](O)CN1C(=O)[C@@H]1CCCN1C(=O)[C@H](CCCN=C(N)N)NC(=O)[C@H](N)CCCN=C(N)N)C(=O)N[C@@H](CO)C(=O)N1Cc2ccccc2C[C@@H]1C(=O)N1C2CCCCC2C[C@H]1C(=O)N[C@@H](CCCN=C(N)N)C(=O)O` (some centres not stated), the Kb in experiment [2] was 12.6 nM. The compound further displayed an inhibitory constant (Ki) in experiment [1] of 0.54 nM.

In the case of `CC(NC(=O)[C@@H]1C[C@H](O)CN1C(=O)[C@@H]1CCCN1C(=O)[C@H](CCCN=C(N)N)NC(=O)[C@H](N)CCCN=C(N)N)C(=O)N[C@@H](Cc1ccccc1)C(=O)N[C@@H](CO)C(=O)N1Cc2ccccc2C[C@@H]1C(=O)N1C2CCCCC2C[C@H]1C(=O)N[C@@H](CCCN=C(N)N)C(=O)O` (some centres not stated), in experiment [1], the Ki came out at 82.3 nM.

Turning to `CN(C(=O)CNC(=O)[C@@H]1C[C@H](O)CN1C(=O)[C@@H]1CCCN1C(=O)[C@H](CCCN=C(N)N)NC(=O)[C@H](N)CCCN=C(N)N)[C@@H](Cc1ccccc1)C(=O)N[C@@H](CO)C(=O)N1Cc2ccccc2C[C@@H]1C(=O)N1C2CCCCC2C[C@H]1C(=O)N[C@@H](CCCN=C(N)N)C(=O)O` (some centres not stated), the Kb in experiment [2] was 2510 nM. In experiment [1], the inhibition constant (Ki) was determined as 26.5 nM.

Turning to `N=C(N)NCCC[C@@H](N)C(=O)N[C@@H](CCCNC(=N)N)C(=O)N[C@H]1CSSC[C@@H](C(=O)N[C@@H](CO)C(=O)N2Cc3ccccc3C[C@@H]2C(=O)N2[C@H](C(=O)N[C@@H](CCCNC(=N)N)C(=O)O)C[C@@H]3CCCC[C@@H]32)NC(=O)CNC(=O)[C@@H]2CCCN2C1=O` (H-[dR]RCPGCS[dTic][Oic]R-OH; disulfide 3-6), the Kb in experiment [2] was 240 nM.

As for `NC(N)=NCCC[C@@H](N)C(=O)N[C@@H](CCCN=C(N)N)C(=O)N[C@H]1CSSC[C@@H](C(=O)N2Cc3ccccc3C[C@@H]2C(=O)N2[C@H](C(=O)N[C@@H](CCCN=C(N)N)C(=O)O)C[C@@H]3CCCC[C@@H]32)NC(=O)[C@H](Cc2ccccc2)NC(=O)CNC(=O)[C@@H]2CCCN2C1=O` (H-[dR]RCPGFC[dTic][Oic]R-OH; disulfide 3-7), in experiment [2], the Kb was 501 nM.

Turning to `NC(N)=NCCC[C@@H](N)C(=O)N[C@@H](CCCN=C(N)N)C(=O)N1CCC[C@H]1C(=O)N1C[C@H](O)C[C@H]1C(=O)NCC(=O)N[C@@H](Cc1ccccc1)C(=O)N[C@@H](CO)C(=O)N1Cc2ccccc2C[C@@H]1C(=O)N1[C@H](C(=O)N[C@@H](CCCN=C(N)N)C(=O)O)C[C@@H]2CCCC[C@@H]21` (H-[dR]RP[Hyp]GFS[dTic][Oic]R-OH), the Kb in experiment [2] was 1.51 nM. The Ki in experiment [1] was found to be 0.08 nM.

The Ki is the dissociation constant of the complex between target and ligand, obtained from inhibition or displacement. Lower therefore signals tighter binding.
